# HTR1E antagonist: blocks the human 5-HT1E serotonin receptor; P28566; CHO 5-HT1E Ga15 NFAT-bla reporter, FRET, antagonist; hit rate 0.99% among 65,000; inhibition, % at 6 µM;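 active = inhibition above a set limit, the mean inhibition across every tested compound plus 3 SD, cut at about 29% in these data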;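 note: signal is the 460 over 535 nm emission ratio of beta-lactamase substrate; 0% = agonist plus DMSO wells and 100% = wells without agonist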
# HTR1A agonist: agonists of human 5-HT1a serotonin receptor; P08908; CHO 5-HT1a Ga15 NFAT-bla reporter, FRET ratio; 0% basal, 100% maximal reference agonist; activation, % at 10 µM; hit rate 0.56% among 65,000;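 active = activation above the screen-wide mean activation plus 3 SD, cut at about 19% in these data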;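 note: 0% = DMSO wells and 100% = 5-CT at EC100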
# Target sequence (P08908 whole entry, looked up): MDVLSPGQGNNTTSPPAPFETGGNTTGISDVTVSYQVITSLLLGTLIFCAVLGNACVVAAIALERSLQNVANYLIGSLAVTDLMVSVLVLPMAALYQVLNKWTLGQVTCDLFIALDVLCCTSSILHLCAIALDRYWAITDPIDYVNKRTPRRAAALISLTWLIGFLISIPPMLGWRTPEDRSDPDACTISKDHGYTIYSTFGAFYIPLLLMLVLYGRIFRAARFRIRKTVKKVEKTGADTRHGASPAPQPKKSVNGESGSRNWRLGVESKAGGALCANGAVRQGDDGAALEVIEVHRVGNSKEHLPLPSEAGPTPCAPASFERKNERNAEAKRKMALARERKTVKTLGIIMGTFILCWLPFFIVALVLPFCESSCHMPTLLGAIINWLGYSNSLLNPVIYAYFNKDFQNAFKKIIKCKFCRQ
# SK-BR-3 tox 24h: SK-BR-3 proliferation inhibitors | SK-BR-3 viability, CellTiter-Glo ATP luminescence, 24 h; stronger effect = lower value | AID 847 | viability, % at 10 µM | hit rate 0.47% among 41,000;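 active = viability at or below the median of all test compounds minus 3 SD, in both replicates if run twice, cut at about 45% in these data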;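 note: 100% = median untreated cell wells and 0% = median positive control drug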
# HEK293 NFkB inh: lowers PMA/ionomycin-induced NF-kB signal in HEK293 cells | HEK-293 NF-kB luciferase reporter, luminescence | inhibition, % at 3 µM | hit rate 0.21% among 62,000;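 active = inhibition above the mean of all tested compounds plus 3 SD, cut at about 40% in these data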;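 note: 0% = stimulated DMSO wells and 100% = 10 µM reference inhibitor 5653914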
#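 Material: HEK-293 cells with stable firefly luciferase reporter driven by four HIV NF-kB elements / Also added: PMA plus ionomycin mix as NF-kB-activating stimulus / Compound dosing: 3 µM once, 0.30% DMSO / Times: 1 h pretreatment, 16 h stimulation, 37 °C / Signal: luminescence / Evaluation: per-plate % inhibition versus controls / Benchmarks: DMSO and 10 µM reference inhibitor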
# HTR1E agonist: 5-HT1E (human) receptor agonism; P28566; CHO 5-HT1E Ga15 NFAT-bla reporter, FRET; 0% DMSO wells, 100% control agonist wells; activation, % at 6 µM; hit rate 0.69% among 65,000;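 active = activation above a set limit, the screen-wide mean activation plus 3 SD, cut at about 8.5% in these data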;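 note: 100% = positive control agonist at 1 µM giving full maximal response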
# 5-HT1A blocker: antagonists of human 5-HT1a serotonin receptor; P08908; CHO 5-HT1a Ga15 NFAT-bla reporter, antagonist mode; inhibition, % at 10 µM; hit rate 0.68% among 62,000;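 active = inhibition above the mean of all tested compounds plus 3 SD, cut at about 43% in these data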;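 note: receptor stimulated by 5-CT agonist at 100 nM near EC80; beta-lactamase reporter measured by ratiometric fluorescence of a cleavable substrate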
# Numbers without * were called inactive; . = not tested or not shown. Sampled rows, rich in hits. Any-hit rate of the full collection: about 2.9%.
SMILES,HTR1E antagonist,HTR1A agonist,SK-BR-3 tox 24h,HEK293 NFkB inh,HTR1E agonist,5-HT1A blocker
COc1cccc2sc(Nc3nnc(-c4ccccc4Cl)o3)nc12,25,-4,.,13,2,64*
COc1ccc(N2CCN(CCNC(=O)c3ccc(NC(=O)C4CCCO4)cc3)CC2)cc1 (stereo not drawn),-6,-1,85,6,0,-16
O=C(NCCc1ccccc1)C1CCN(S(=O)(=O)c2ccc(-c3nn[nH]n3)cc2)CC1,-3,-1,108,24,0,1
CC1(C)C(c2ccccc2)=[N+]([O-])CN1O,16,0,99,6,0,1
C=CCn1cc(C(=O)NCCCOCC)c(=O)c2cc(S(=O)(=O)N(CC)CC)ccc21,4,1,.,26,1,3
COC(=O)C1(CCSC)NC(c2ccco2)C2C(=O)N(C)C(=O)C21 (stereo not drawn),1,-4,.,13,-1,9
CS(=O)(=O)N(CC(=O)NCc1ccc2c(c1)OCO2)Cc1ccc(Cl)cc1,14,-2,91,3,0,18
O=C1CC(Sc2nnnn2C2CCCCC2)C(=O)N1c1ccccc1 (stereo not drawn),23,-2,.,12,0,44*
Cc1sc2nc(C3CC3)nc(NCCNS(C)(=O)=O)c2c1C,39*,-2,73,10,0,0
COc1cc(C2C3=C(Nc4ncnn42)c2ccccc2CC3)cc(OC)c1OC (stereo not drawn),61*,-1,.,31,0,14
CCOC(=O)C(C)Oc1ccc2c(C)cc(=O)oc2c1C(C)=O (stereo not drawn),0,-1,69,.,0,.
C=CCS/C(=N\n1cnc2ccccc2c1=O)N1CCCCC1,2,99*,85,-2,0,1
CC1CCN(S(=O)(=O)c2ccc(S(=O)(=O)NCC3COCCO3)cc2)CC1 (stereo not drawn),5,-2,78,17,26*,-18
C1CCC(c2nn3c(-c4n[nH]c5c4CCC5)nnc3s2)CC1,16,-3,84,8,0,-11
CCOCCCNC(=O)Cn1cc2c(n1)CCCC2,-7,36*,.,4,-1,15
COc1ccc(CN2CCN(c3ncccn3)CC2)c(OC)c1,-4,4,98,10,2,0
Cc1cc(N(C)C)c(C#N)c(NCc2ccccc2)n1,-5,-2,85,-11,0,15
CSCCC(NC(=O)COc1ccccc1)C(=O)N1CCN(c2ccccc2F)CC1 (stereo not drawn),-11,-3,.,6,0,16
O=C(Nc1ccc(Oc2ccc(NC(=O)c3ccco3)c(NC(=O)c3ccco3)c2)cc1)c1ccco1,18,-2,.,8,-1,59*
O=C(CN1CCN(Cc2ccccc2)CC1)c1ccc(Br)cc1,-4,22*,86,12,2,-2
COc1cccc2c1C(=O)c1c(O)c3c(c(O)c1C2=O)C[C@@](O)(C(C)=O)C[C@@H]3O[C@H]1C[C@H](N)[C@H](O)[C@H](C)O1,57*,0,99,.,-1,.
O=C(Nc1cccc(-c2cn3ccsc3n2)c1)c1ccccc1,4,-1,.,-3,83*,2
O=C(NCc1ccco1)c1ccccc1Nc1ccc(F)cc1,29*,-3,111,15,-2,40
CCOC(=O)c1cc2sccc2n1CC(=O)c1ccc2c(c1)OCCO2,-1,-1,.,24,22*,19
COc1ccc(C2C(C(=O)NCC3CCCO3)c3cc(OC)c(OC)cc3C(=O)N2C)cc1OC (stereo not drawn),-4,0,108,17,-1,12
SMILES,HTR1E antagonist,HTR1A agonist,SK-BR-3 tox 24h,HEK293 NFkB inh,HTR1E agonist,5-HT1A blocker
COc1cccc(C2=NOC(C(=O)NCCN3CCOCC3)C2)c1 (stereo not drawn),3,-2,.,20,-1,4
O=C(Cn1c(C(=O)N2CCc3ccccc3C2)cc2sccc21)c1ccccc1,2,-3,95,19,0,44*
CC(OC(=O)c1ccncc1)C(=O)Nc1cccc(Cl)c1 (stereo not drawn),-7,-2,71,22,0,10
Cc1nc(N2CCN(c3ccccc3)CC2)c2c3c(sc2n1)CCC3,-16,1,89,10,2,9
Cc1cc2oc3c(c(=O)c2cc1C)C(c1cccc(Br)c1)N(Cc1ccco1)C3=O (stereo not drawn),-5,3,42*,18,0,14
Nc1nsc2ccccc12,25,-6,110,22,-2,73*
O=C(COn1nnc2ccc(Cl)cc21)NCc1ccccc1,-1,-1,.,12,0,1
CCOC(=O)CSc1nc2ccc(N3CCOCC3)cc2c(=O)n1Cc1ccc2c(c1)OCO2,17,2,.,0,0,12
Cc1ccc2nc3c(cc(C#N)c(=O)n3-c3nccs3)c(=O)n2c1,-31,59*,89,9,13*,-88
COc1cc(OC)cc(C(C(=O)NCc2ccccc2)N(Cc2ccco2)C(=O)c2ccno2)c1 (stereo not drawn),-10,-2,.,10,0,11
CN(C)c1nc(N)nc(Cn2ccnc2)n1,3,-1,95,4,0,9
CCOc1cc(CN2CCN(c3cccc(C(F)(F)F)c3)CC2)ccc1O,9,20*,95,14,8,33
CC(C)(C)n1nnnc1C(c1cccc(C#N)c1)N1CCN2CCCC2C1 (stereo not drawn),-6,1,66,9,1,-7
COc1ccccc1CNc1ccc(N2CCOCC2)c(C(=O)O)c1,-11,-1,97,18,0,-7
O=C1CC(C2CCCO2)C(=O)N1c1cccc(Cl)c1 (stereo not drawn),9,-1,.,22,1,4
CCOCCCn1c(=S)[nH]c2cc3c(cc2c1=O)OCO3,-8,0,.,1,0,-4
COC(=O)c1cc2ccsc2n1CC(=O)Nc1cc(Cl)ccc1OC,7,-2,.,12,-1,52*
CC(C)c1nnc(NC(=O)c2c(O)c3cccc4c3n(c2=O)CCC4)s1,-1,1,81,46*,-1,0
COc1ccc2c(C=Nc3c(C)n(C)n(-c4ccccc4)c3=O)c(O)n(Cc3ccco3)c(=O)c2c1,-14,3,.,8,3,-20
CCC(=O)Nc1ccc(-c2nnc(SCC(=O)NCC3CCCO3)n2C)cc1 (stereo not drawn),-1,3,94,.,0,.
COc1ccc(CN2CCC(C(=O)N3CCN(c4ccccc4F)CC3)CC2)cc1OC,-9,0,.,14,0,2
CC(C)Cn1c(Br)nc2c1c(=O)n(CCC#N)c(=O)n2C,8,-2,96,14,-1,0
CCOC(=O)c1c(C)[nH]c(C(=O)COC(=O)c2oc3ccc(OC)cc3c2C)c1C,-8,-2,.,16,35*,-5
CCOC(=O)N1CCN(C2=Nc3cccc4cccc2c34)CC1,3,71*,.,-1,1,-23

# Bioassay records deposited in PubChem BioAssay by several laboratories.
